Experimental data published in publication PMC5814546 (Clinical Pharmacokinetics, 2017).
Like-named read-outs stand apart in the source and are kept apart here.

Columns and labels:
[1] = Phase I single ascending dose study of ALZ-801 loose-filled capsule; type: in vivo, human; details: both, human, plasma, oral, 100 mg, Plasma tramiprosate t ½, mean ± SD
Summary of the method: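 Single fasted oral loose-filled capsules; 172 mg in 36 healthy subjects over 50 y (parallel, randomized 1:1:1), 300 mg in 15 subjects over 50 y. Plasma sampled over 48 h into K3 EDTA on ice, spun 2000g 10 min 4 °C, stored at or below −20 °C. LC-MS assay; non-compartmental analysis; Tmax as median (range).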

[2] = Phase I multiple ascending dose study of ALZ-801 capsule and tablet; type: in vivo, human; details: plasma; for AUC / Cmax / Tmax / half-life: both, human, oral, 265 mg, mean ± SD; for Cmax: C max; for Tmax: T max; for half-life: t ½
[3] = Single-dose ALZ-801 immediate-release tablet PK and food effect study; type: in vivo, human; details: plasma; for Cmax: C max
[4] = Urine drug recovery, renal clearance and estimate of oral bioavailability; type: in vivo, human; details: Cohort D, 24-h urine; for CL renal: both, human, urine and plasma, oral, 265 mg, CLr, mean ± SD
Summary of the method: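 Cohort D: 265 mg immediate-release tablet in the fed state (meal 30 min pre-dose), once on day 1, twice daily days 2–6, once on day 7. Urine was collected over 24 h on days 1 and 7 and assayed by LC-MS (LLOQ 30 ng/mL ALZ-801, 100 ng/mL tramiprosate). Renal clearance was calculated as Ae divided by plasma AUC24.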

[5] = target: T1, organic anion transporter (OAT) 1 (Homo sapiens, UniProt Q4U2R8); experiment: Effect on renal transporters; type: in vitro ADME; details: concentrations up to 100 mM; data on file
T1 sequence (Q4U2R8 1-563): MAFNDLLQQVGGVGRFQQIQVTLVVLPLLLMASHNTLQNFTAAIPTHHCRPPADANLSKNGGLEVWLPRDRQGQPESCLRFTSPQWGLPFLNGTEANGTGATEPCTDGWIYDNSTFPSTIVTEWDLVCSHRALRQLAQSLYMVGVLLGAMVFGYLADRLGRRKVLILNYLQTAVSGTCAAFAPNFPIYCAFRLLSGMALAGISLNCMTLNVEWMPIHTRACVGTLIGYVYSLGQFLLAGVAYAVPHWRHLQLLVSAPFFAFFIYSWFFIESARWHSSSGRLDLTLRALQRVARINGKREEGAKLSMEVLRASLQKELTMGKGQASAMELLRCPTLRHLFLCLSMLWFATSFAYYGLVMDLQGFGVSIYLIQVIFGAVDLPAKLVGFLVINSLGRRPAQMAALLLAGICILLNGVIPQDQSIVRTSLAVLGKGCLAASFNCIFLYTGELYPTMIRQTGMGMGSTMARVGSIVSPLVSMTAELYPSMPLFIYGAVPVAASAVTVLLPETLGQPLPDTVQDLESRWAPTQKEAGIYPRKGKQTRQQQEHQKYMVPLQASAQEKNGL

[6] = target: T2, OAT3 (Homo sapiens, UniProt Q8TCC7); experiment: Effect on renal transporters; type: in vitro ADME; details: concentrations up to 100 mM; data on file
T2 sequence (Q8TCC7 1-542): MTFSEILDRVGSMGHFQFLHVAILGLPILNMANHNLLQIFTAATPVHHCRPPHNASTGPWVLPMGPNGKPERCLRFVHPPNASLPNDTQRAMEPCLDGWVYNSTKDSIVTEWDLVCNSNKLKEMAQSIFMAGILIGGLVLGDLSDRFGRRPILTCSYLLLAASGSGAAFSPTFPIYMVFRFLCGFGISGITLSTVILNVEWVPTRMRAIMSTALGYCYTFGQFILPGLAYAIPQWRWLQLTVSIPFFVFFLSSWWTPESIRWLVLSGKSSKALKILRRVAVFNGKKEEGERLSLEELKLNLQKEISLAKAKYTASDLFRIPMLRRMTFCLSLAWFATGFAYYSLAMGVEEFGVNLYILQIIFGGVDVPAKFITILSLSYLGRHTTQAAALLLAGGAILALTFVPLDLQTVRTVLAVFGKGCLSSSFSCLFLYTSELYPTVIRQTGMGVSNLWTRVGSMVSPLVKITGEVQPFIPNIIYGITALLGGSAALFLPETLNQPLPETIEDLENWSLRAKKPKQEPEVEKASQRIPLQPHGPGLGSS

[7] = cited from earlier work; for ADAS-cog difference compared with placebo: oral tramiprosate
[8] = Day 1, fed, ALZ-801 tablet 265 mg (Cohort D)
[9] = Day 7, fed, ALZ-801 tablet 265 mg twice daily (Cohort D)
[10] = day 7 vs day 1, 171 and 256.5 mg capsules, fasted
[11] = 205 mg ALZ-801 tablets fed (Regimen C) vs fasted

`NCCCS(=O)(=O)O` [tramiprosate, 3-amino-1-propanesulfonic acid] showed a half-life ([1]; after tramiprosate LF capsule 100 mg) of 5.9 ± 5.22 h, a half-life ([1]; after tramiprosate MR tablet 100 mg) of 4.99 ± 2.66 h and an AUC ([2]; AUC12, plasma, Day 1, fed, ALZ-801 tablet 265 mg (Cohort D)) of 3300 ± 608 ng·h/mL. The AUC ([2]; AUC12, plasma, Day 7, fed, ALZ-801 tablet 265 mg twice daily (Cohort D)) was 4100 ± 687 ng·h/mL, the AUC ([2]; AUC24, plasma, Day 1, fed, ALZ-801 tablet 265 mg (Cohort D)) was 3650 ± 670 ng·h/mL and the AUC ([2]; AUC24, plasma, Day 7, fed, ALZ-801 tablet 265 mg twice daily (Cohort D)) was 5020 ± 859 ng·h/mL. The Cmax [2, 8] was 759 ± 163 ng/mL, the Cmax [2, 9] was 865 ± 172 ng/mL and the Tmax [2, 8] was 3.56 ± 0.88 h. It also gave a Tmax [2, 9] of 2.9 ± 0.603 h, a half-life [2, 8] of 8.94 ± 1.35 h and a half-life [2, 9] of 36.1 ± 4.15 h. For the same molecule, the “lower C max in fed than fasted state” value ([2]; 256.5 mg ALZ-801 capsules, day 1) was “approximately 13%”, the “accumulation ratio AUC12” value [2, 10] was 1.3 and the “accumulation ratio C max” value [2, 10] was 1.2. The “lower C max for 265 mg tablet than 256.5 mg capsule” value ([2]; fed state, day 1) was “approximately 12%”, the “lower C max for 265 mg tablets than 256.5 mg capsules” value ([2]; fed, day 7) was 11% and the “lower C max in fed than fasted state” value ([2]; repeated 256.5 mg ALZ-801 capsules, day 7) was roughly 18%. It also gave a half-life ([3]; human, oral, 171 mg) of 12.9 h, a Tmax ([3]; human, oral, 205 mg) of 1.5 h and a half-life ([3]; human, oral, 205 mg) of 16.5 h. It also gave an AUC(0-t) ([3]; human, oral, 205 mg, AUCt, 205 mg ALZ-801 tablets, fed (Regimen C)) of 2990 ng·h/mL, a Cmax ([3]; human, oral, 205 mg, 205 mg ALZ-801 tablets, fed (Regimen C)) of 638 ng/mL and a Cmax ([3]; human, oral, 342 mg, 342 mg ALZ-801 tablets, fed (Regimen D)) of 978 ng/mL. The “delay of T max with food” value [3, 11] was “approximately 30 min”, the “reduced C max with food” value [3, 11] was 17% and the “fold increase in C max for 1.7-fold increase in dose” value ([3]; 342 mg (Regimen D) vs 205 mg ALZ-801 tablets, fed) was 1.5 fold. For the same molecule, the “interindividual variability for exposure” value ([3]; ALZ-801 tablet, fed and fasted states) was 20–35%, the “Mean Ae” value ([4]; Day 1, ALZ-801 tablet 265 mg) was 44.0 mg and the “Mean Ae” value ([4]; Day 7, ALZ-801 tablet 265 mg) was 58.4 mg. For the same molecule, the CL renal ([4]; Day 1, ALZ-801 tablet 265 mg) was 201 ± 48.2 mL/min, the CL renal ([4]; Day 7, ALZ-801 tablet 265 mg) was 194 ± 85.1 mL/min and the “effect on renal transporter” value [5] was “no effect”. For the same molecule, the “effect on renal transporter” value [6] was “no effect”, the “ADAS-cog difference compared with placebo” value ([7]; APOE4 carriers) was 2 point and the “ADAS-cog difference compared with placebo” value ([7]; APOE4 homozygous (APOE4/4) patients) was 4 point. For the same molecule, the CSF drug levels ([7]; oral tramiprosate 150 mg twice daily for 78 weeks) was 60 nM and the “mean plasma exposure AUC12” value ([7]; tramiprosate 150 mg twice daily, 78 weeks, phase III) was 4429 ng·h/mL.
